The list is not random: actives were taken first. Their share in the collection is about 3.1%.
ABHD5 PLIN5 PPI: ABHD5-PLIN5 interaction inhibitors, primary screen, cell lysate, split luciferase complementation, luminescence | actives 0.78% (n = 360,000) | inhibition, % at 4 µM | Perilipin-5 (Homo sapiens) + 1-acylglycerol-3-phosphate O-acyltransferase ABHD5 (Homo … | Split G. princeps luciferase complementation, 4 h;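 active = inhibition above the mean inhibition across every tested compound plus 3 SD, cut at about 22% in these data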
UHRF1 binding: UHRF1 methylated DNA binding inhibitors, primary screen, counter-screen for MBD2 inhibitor project, biochemical, TR-FRET, human UHRF1, single concentration; actives 0.75% (n = 370,000); UHRF1 binding to methylated oligo; E3 ubiquitin-protein ligase UHRF1 (Homo sapiens), Q96T88; inhibition, % at 4.4 µM; in the data active = inhibition above about 21%;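 note: UHRF1 SRA domain binding a hemimethylated CpG hairpin DNA probe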
Target sequence (Q96T88 whole entry, looked up, the tested form may be a part): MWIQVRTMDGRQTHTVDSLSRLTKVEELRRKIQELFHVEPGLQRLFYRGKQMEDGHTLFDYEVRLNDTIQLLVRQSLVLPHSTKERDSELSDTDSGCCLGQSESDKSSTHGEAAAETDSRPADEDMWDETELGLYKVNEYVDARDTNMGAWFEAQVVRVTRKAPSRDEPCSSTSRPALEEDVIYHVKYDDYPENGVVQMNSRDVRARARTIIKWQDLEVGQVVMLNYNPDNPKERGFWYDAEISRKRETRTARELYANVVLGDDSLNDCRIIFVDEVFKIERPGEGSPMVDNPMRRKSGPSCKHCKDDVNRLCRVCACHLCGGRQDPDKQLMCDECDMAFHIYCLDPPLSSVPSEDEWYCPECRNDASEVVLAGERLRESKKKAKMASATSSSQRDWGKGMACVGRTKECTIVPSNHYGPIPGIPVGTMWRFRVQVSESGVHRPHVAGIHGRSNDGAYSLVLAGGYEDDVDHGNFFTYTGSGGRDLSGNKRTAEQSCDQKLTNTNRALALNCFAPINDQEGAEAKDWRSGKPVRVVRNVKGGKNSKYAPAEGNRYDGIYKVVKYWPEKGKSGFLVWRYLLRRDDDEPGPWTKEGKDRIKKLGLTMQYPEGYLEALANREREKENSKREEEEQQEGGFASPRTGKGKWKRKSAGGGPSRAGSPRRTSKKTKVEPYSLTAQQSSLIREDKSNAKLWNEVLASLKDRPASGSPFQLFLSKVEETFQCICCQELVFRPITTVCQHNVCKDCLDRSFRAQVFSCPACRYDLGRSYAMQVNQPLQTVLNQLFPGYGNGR
PRMT1 inh: PRMT1 methyltransferase inhibitors, primary screen, biochemical, fluorescence polarization; Protein arginine N-methyltransferase 1 (Homo sapiens), Q99873; recombinant PRMT1, activity-based probe fluorescence polarization; inhibition, % at 2.79 µM; actives 1.3% (n = 370,000);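 active = inhibition above about 21% made by adding two undisclosed values, limit read from the data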
RBBP9 inhibitor: human RBBP9 inhibitors, primary screen, biochemical, fluorescence polarization, FP-Rh probe, HTS. Serine hydrolase RBBP9 (Homo sapiens), O75884. recombinant RBBP9. inhibition, % at 7.94 µM. actives 0.2% (n = 220,000). AID 1515, 2009;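 active = inhibition above the campaign mean of all tested compounds plus 3 SD, cut at about 14% in these data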
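Material: RBBP9 protein. Amount: RBBP9 at 2.5 µM in dispensed solution, before mixing. Schedule: 30 min then 45 min, 25 °C. Medium: Tris buffer pH 8.0, NaCl, Pluronic. Measured by: fluorescence polarization. Measure: percent inhibition from mP, scaled between DMSO and no-protein wells. Replication: one well per compound.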
MBD2 inh: inhibitors of MBD2 binding to methylated DNA, primary screen, biochemical, TR-FRET, DNA-binding domain, human; MBD2 binding to methylated oligonucleotide; inhibition, % at 4.4 µM; Methyl-CpG-binding domain protein 2 (Homo sapiens), Q9UBB5; AID 686964, 2013; actives 0.31% (n = 370,000); in the data active = inhibition above about 13%
LEDGF integ inh: blockers of LEDGF/p75-dependent integrase strand transfer – biochemical, TR-FRET, high throughput, primary screen; HIV-1 integrase (with human LEDGF/p75); TR-FRET IN-LEDGF/p75 DNA integration, Eu/Cy5; inhibition, % at 3.7 µM; actives 0.64% (n = 370,000); AID 743269, 2014;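 active = inhibition above the screen-wide mean plus 3 SD, cut at about 13% in these data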;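 note: signal is the Cy5 over europium emission ratio at 671 and 618 nm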
ABHD5-PLIN5 conf: ABHD5-PLIN5 interaction inhibitors, confirmation, biochemical, luminescence; inhibition, % at 4 µM; AID 651612, 2012; actives 67% (n = 2,200); shares compounds with ABHD5 PLIN5 PPI; in the data active = inhibition above about 23%
HNF4 counter: HNF4 dimerization inhibitors, counter-screen for ABHD5-PLIN5 interaction inhibitor project, biochemical, split-luciferase complementation, luminescence; actives 77% (n = 2,200); inhibition, % at 4 µM; shares compounds with ABHD5 PLIN5 PPI;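 active = mean inhibition across replicate wells exceeding the computed hit threshold, cut at about 13% in these data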;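 note: light from luciferase halves that rejoin when HNF4 fusion proteins dimerize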
Hits are given with their value; 0 = inactive; - = not tested or not shown.

SMILES	ABHD5 PLIN5 PPI	UHRF1 binding	PRMT1 inh	RBBP9 inhibitor	MBD2 inh	LEDGF integ inh	ABHD5-PLIN5 conf	HNF4 counter
O=C(NC1CCCCN(Cc2cccc(Cl)c2)C1=O)c1cccc2nsnc12 (configuration not stated)	-	0	0	-	0	0	-	-
COc1ccc(-c2nc(=S)[nH][nH]2)cc1OC	0	0	0	0	0	0	-	-
CCC(C)Oc1ccc(/C=C/c2[nH]c(=O)[nH]c(=O)c2[N+](=O)[O-])cc1OC (configuration not stated)	35	0	0	0	0	0	77	72
Nc1c(C(=O)c2ccc(Cl)cc2)sc2nsc(SCCN3CCOCC3)c12	0	0	0	0	0	0	-	-
Cc1cc[n+](CC(=O)c2ccc3c(c2)OCCO3)cc1	0	0	0	0	0	0	-	-
CC(=O)CC[C@H]1CC[C@]2(CCCN(S(=O)(=O)C3CCCCC3)C2)O1	-	0	0	-	0	0	-	-
C[C@]12c3[nH]c4cc(-c5ccco5)ccc4c3CCN1C(=O)[C@@H](CC(=O)NCCc1ccccn1)C[C@@H]2C(=O)N1CCCCC1	42	0	0	-	0	0	0	24
COc1ccc(OC)c(S(=O)(=O)N2CCCCC2C(=O)N2CCN(c3ccccc3F)CC2)c1 (configuration not stated)	-	0	0	-	0	0	-	-
CN(C)CC(=O)N[C@H]1C[C@@H]2O[C@@H](CO)CC[C@@H]2O[C@@H]1CCc1ccc(C2=CCCCC2)cc1	-	0	0	-	0	0	-	-
S=c1[nH]nc(-c2cc(-c3ccccc3)n[nH]2)n1/N=C/C=C/c1ccccc1	0	0	0	0	0	0	-	-
CCOC(=O)C1=CCN(S(=O)(=O)c2ccc(Cl)cc2)C1c1cccc(Br)c1 (configuration not stated)	-	0	0	-	0	0	-	-
O=C(CSc1nnc(-c2ccncc2)n1Cc1ccco1)c1ccc(Cl)cc1	32	0	0	0	0	0	0	29
O=C(/C=C/c1ccnc2ccccc12)c1cccs1	63	0	0	0	0	0	92	92
CCOC(=O)[C@]12CCC=C1N(Cc1ccco1)C(=O)[C@H](CC(=O)N1CCOCC1)C2	0	0	0	-	0	0	-	-
COC(=O)c1ccc2nc(-c3ccco3)c(Cc3ccccc3)n2c1	67.4	21.6	23.8	-	0	0	56.8	83.1
CCOc1ccc(-n2c(SCC(=O)Nc3ccc(S(=O)(=O)Nc4cc(C)nc(C)n4)cc3)nnc2-c2ccco2)cc1	-	0	0	-	0	0	-	-
CCN1CC(=O)Nc2cc(S(=O)(=O)N3CCOCC3)ccc21	32	0	0	0	0	0	49	46
COc1ccc(C(NC(=O)/C=C/c2ccco2)c2ccc(OC)cc2)cc1	25	0	0	0	0	0	66	46
Clc1ccc(-c2ccc(C=Nc3ccc(N4CCOCC4)cc3)o2)c(Cl)c1	0	0	0	0	0	0	-	-
Cc1ccc2sc(N(CCCN(C)C)C(=O)CCS(=O)(=O)c3ccccc3)nc2c1C	0	0	0	-	0	0	-	-
C=CCOc1ccc(C=CC(=O)c2c(O)c(OC)c(OC)c(OC)c2OC)cc1	59	0	0	-	0	0	72	56
O=C(COC(=O)C1CC1)NCCNC(=O)COC(=O)C1CC1	86	0	0	-	0	0	0	0
C=CCOc1cccc(/C=C\c2nc(O)c([N+](=O)[O-])c(=O)[nH]2)c1	46	0	0	-	0	0	79	69
COCCn1c(SCC#N)nnc1-c1ccccc1O	57	0	0	0	0	0	0	0

High-throughput results: PubChem, The Scripps Research Institute Molecular Screening Center
